# From ChEMBL document CHEMBL1149549, “Orally active antimalarials: synthesis and bioevaluation of a new series of steroid-based 1,2,4-trioxanes against multi-drug resistant malaria in mice” (Bioorg Med Chem Lett, 2007)
# Experiments:
# Plasmodium yoelii [1] = assay: Antimalarial activity as reduced parasitaemia (%) against multidrug-resistant Plasmodium yoelii infected Swiss mice (Mus musculus) at 96 mg/kg peroral dose after 4 days; type: functional; design: scale not given: the % may be the effect or the level left; settings: route oral
# Method in brief: (§1)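 Colony-bred Swiss mice (25 ± 1 g) inoculated with 1×10^6 parasitized RBC on day 0, five per dose group. Dosed orally in groundnut oil (0.1 ml), days 0–3, as two divided doses daily. Parasitaemia read from thin blood smears. Day-4 suppression = [(C−T)/C]×100 against the control group; 100% means parasites below the detection limit. β-Arteether was the positive control.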
# Mus musculus [2] = assay: Survival of multidrug-resistant Plasmodium yoelii infected Swiss mice (Mus musculus) at 96 mg/kg, perorally after 28 days; type: ADME, organism-based; design: dose 96 mg/kg, route oral; settings: in vivo, po, 672 h
# Method in brief: (§2)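 Swiss mice (25 ± 1 g) infected on day 0 with 1×10^6 parasitized RBC, five per dose. Given the drug orally in groundnut oil (0.1 ml), split into two daily doses on days 0–3. Parasitaemia followed by thin blood smears from day 4 to 28. Mice surviving beyond day 28 were scored as protected, expressed as the percent of treated mice. β-Arteether was the positive control.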
# Plasmodium yoelii [3] = assay: Antimalarial activity as reduced parasitaemia (%) against multidrug-resistant Plasmodium yoelii infected Swiss mice (Mus musculus) at 48 mg/kg peroral dose after 4 days; type: functional; design: scale not given: the % may be the effect or the level left; settings: route oral; method in brief: as §1
# Mus musculus [4] = assay: Survival of multidrug-resistant Plasmodium yoelii infected Swiss mice (Mus musculus) at 48 mg/kg, perorally after 28 days; type: ADME, organism-based; design: dose 48 mg/kg, route oral; settings: in vivo, po, 672 h; method in brief: as §2
# Plasmodium yoelii [5] = assay: Antimalarial activity as reduced parasitaemia (%) against multidrug-resistant Plasmodium yoelii infected Swiss mice (Mus musculus) at 24 mg/kg peroral dose after 4 days; type: functional; design: scale not given: the % may be the effect or the level left; settings: route oral
SMILES,Activity (Plasmodium yoelii [1]) [%],Activity (Mus musculus [2]),Activity (Plasmodium yoelii [3]) [%],Activity (Mus musculus [4]),Activity (Plasmodium yoelii [5]) [%]
C=C(c1ccc(F)cc1)C1COC2(CC[C@@]3(C)C(CC[C@H]4[C@@H]5CC[C@H]([C@H](C)CCCC(C)C)[C@@]5(C)CC[C@@H]43)C2)OO1 (stereo partly specified),14.8,Not Active,,,
C=C(c1ccc(Cl)cc1)C1COC2(CC[C@@]3(C)C(CC[C@H]4[C@@H]5CC[C@H]([C@H](C)CCCC(C)C)[C@@]5(C)CC[C@@H]43)C2)OO1 (stereo partly specified),43.4,Not Active,,,
C=C(c1ccc(OC)cc1)C1COC2(CC[C@@]3(C)C(CC[C@@H]4[C@@H]3CC[C@@]3(C)[C@H]4OCC34CC[C@@H](C)CO4)C2)OO1 (stereo partly specified),36.1,Not Active,,,
C=C(c1ccc(F)cc1)C1COC2(CC[C@@]3(C)C(CC[C@H]4[C@@H]5CC[C@H](C(C)=O)[C@@]5(C)CC[C@@H]43)C2)OO1 (stereo partly specified),100,,100,,
C=C(c1ccc(Br)cc1)C1COC2(CC[C@@]3(C)C(CC[C@H]4[C@@H]5CC[C@H](C(C)=O)[C@@]5(C)CC[C@@H]43)C2)OO1 (stereo partly specified),100,,100,,
C=C(c1ccccc1)C1COC2(CC[C@@]3(C)C(CC[C@@H]4[C@@H]3CC[C@]3(C)C([C@H](C)CCCC(C)C)CC[C@@H]43)C2)OO1 (stereo partly specified),73,Not Active,,,
C=C(c1ccc(C)cc1)C1COC2(CC[C@@]3(C)C(CC[C@H]4[C@@H]5CC[C@H]([C@H](C)CCCC(C)C)[C@@]5(C)CC[C@@H]43)C2)OO1 (stereo partly specified),27.4,Not Active,,,
C=C(c1ccc(Br)cc1)C1COC2(CC[C@@]3(C)C(CC[C@H]4[C@@H]5CC[C@H]([C@H](C)CCCC(C)C)[C@@]5(C)CC[C@@H]43)C2)OO1 (stereo partly specified),26.1,Not Active,,,
C=C(c1ccc(Cl)cc1)C1COC2(CC[C@@]3(C)C(CC[C@H]4[C@@H]5CC[C@H](C(C)=O)[C@@]5(C)CC[C@@H]43)C2)OO1 (stereo partly specified),100,,100,,
C=C(c1ccc(OC)cc1)C1COC2(CC[C@@]3(C)C(CC[C@H]4[C@@H]5CC[C@H]([C@H](C)CCCC(C)C)[C@@]5(C)CC[C@@H]43)C2)OO1 (stereo partly specified),53.5,Not Active,,,
C=C(c1ccc(OC)cc1)C1COC2(CC[C@@]3(C)C(CC[C@H]4[C@@H]5CC[C@H](C(C)=O)[C@@]5(C)CC[C@@H]43)C2)OO1 (stereo partly specified),100,Active,100,,
C=C(c1ccc(C)cc1)C1COC2(CC[C@@]3(C)C(CC[C@@H]4[C@@H]3CC[C@@]3(C)[C@H]4OCC34CC[C@@H](C)CO4)C2)OO1 (stereo partly specified),50.7,Not Active,,,
C=C(c1ccc(F)cc1)C1COC2(CC[C@@]3(C)C(CC[C@@H]4[C@@H]3CC[C@@]3(C)[C@H]4OCC34CC[C@@H](C)CO4)C2)OO1 (stereo partly specified),45.1,Not Active,,,
C=C(c1ccc(Cl)cc1)C1COC2(CC[C@@]3(C)C(CC[C@@H]4[C@@H]3CC[C@@]3(C)[C@H]4OCC34CC[C@@H](C)CO4)C2)OO1 (stereo partly specified),71.7,Not Active,,,
C=C(c1ccccc1)C1COC2(CC[C@@]3(C)C(CC[C@H]4[C@@H]5CC[C@H](C(C)=O)[C@@]5(C)CC[C@@H]43)C2)OO1 (stereo partly specified),100,,100,,
C=C(c1ccc(C)cc1)C1COC2(CC[C@@]3(C)C(CC[C@H]4[C@@H]5CC[C@H](C(C)=O)[C@@]5(C)CC[C@@H]43)C2)OO1 (stereo partly specified),100,,100,,
CCO[C@H]1O[C@@H]2O[C@@]3(C)CC[C@H]4[C@H](C)CC[C@@H]([C@H]1C)[C@@]24OO3 [ARTEMOTIL],,,100,Active,100
